Bioassay records: PubChem, The Scripps Research Institute Molecular Screening Center
ASAP1 GAP inh = inhibitors of human ASAP1 ArfGAP activity; inhibition, % at 16.5 µM; ASAP1-stimulated ARF1 GTP hydrolysis, GDP FP detection; Q9ULH1; AID 624377; actives 0.19% (n = 360,000); in the data active = inhibition above about 25%;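 also: 0% = vehicle with enzyme and substrate and 100% = no enzyme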
ARFGAP1 inh = rat ARFGAP1 inhibition | Arfgap1-stimulated ARF1 GTP hydrolysis, GDP FP detection | inhibition, % at 16.5 µM | actives 0.26% (n = 360,000);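 active = inhibition above a per-plate limit, mean inhibition of low control wells plus 3 SD, cut at about 25% in these data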;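 also: 0% = DMSO wells with enzyme and 100% = wells lacking Arfgap1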
Target sequence (Q62848 1-136 limits assumed): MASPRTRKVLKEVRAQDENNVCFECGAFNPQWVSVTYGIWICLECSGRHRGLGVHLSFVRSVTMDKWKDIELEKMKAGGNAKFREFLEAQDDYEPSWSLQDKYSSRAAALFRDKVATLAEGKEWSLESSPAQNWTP
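Replicates: Single well per compound | Assay system: Truncated rat Arfgap1 GAP domain | Control set: No-Arfgap1 wells (100%) versus DMSO full-reaction wells (0%) | Times: Enzyme reaction 120 min at 25 °C after 20 min preincubation | Reagent: Human ARF1(Δ1-17)-GTP substrate | Measured by: Tracer-displacement fluorescence polarization with EDTA stop, 620/688 nm | Measure: Percent inhibition of Arfgap1-stimulated GTP hydrolysis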
MsrA inh = inhibitors of bovine MsrA | inhibition, % at 15.5 µM | AID 651718 | purified bovine MsrA, absorbance read-out | actives 0.75% (n = 360,000);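 also: 0% = vehicle wells with enzyme and 100% = reference inhibitor wells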
MsrA act = activates bovine MsrA enzyme; purified bovine MsrA, absorbance read-out; activation, % at 10.6 µM; actives 0.3% (n = 360,000); AID 602163; in the data active = activation above about 7.5%;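 also: 0% = vehicle and 100% = reference activator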
MsrA conf = confirmation of bovine MsrA inhibitors | shares compounds with MsrA inh | purified bovine MsrA, absorbance read-out | inhibition, % at 15.5 µM | actives 41% (n = 2,300);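 also: coupled to thioredoxin reductase with NADPH and selenocystamine and DMSO as substrate; 0% = vehicle only and 100% = full effect of reference inhibitor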
* marks the source's active call; other numbers are inactive results; · = no result shown; ! = not confirmed by another sample. A selection: hits, their analogues and other compounds. The true share with any hit is near 1.4%. Rule as the data show it, unless noted: active = inhibition above about 4.5%; inactive = the rest.

SMILES	ASAP1 GAP inh	ARFGAP1 inh	MsrA inh	MsrA act	MsrA conf
Cc1c(N=C/C=C2\N(C)c3ccccc3C2(C)C)c(=O)n(-c2ccccc2)n1C	-8.5	14.3	6.1*	-9.4	4.9*
Cc1ccc([C@H]2C[C@H](O)[C@@H](n3cc(C4CC4)nn3)CN2C(=O)C2CCCCC2)cc1	3.0	10.6	-1.1	-1.1	·
CC1CCN(C2=NC(=O)/C(=C/c3ccccc3F)S2)CC1	-2.5	-1.7	5.4*	-2.5	4.4
CC(C)(C)OC(=O)N1CCC(C(=O)Nc2ccc(C(=O)N3CCCC3)cc2)CC1	7.3	-3.4	0.3	-0.2	·
N#C/C(C(=O)N1CCCCC1)=C1\Nc2ccccc2S1	-1.9	-5.5	8.2*	-7.5	5.0*
CCOc1ccccc1CN1CCNC(=O)C1CC(=O)NCc1nc(C)cs1 (configuration not stated)	-6.3	6.4	0.1	-0.8	·
C[n+]1ccccc1/C=C/c1ccc(C#N)cc1	-5.4	6.7	6.5*	-1.8	5.6*
O=[N+]([O-])c1c(Nc2ccccc2O)cc(N2CCOCC2)c2nonc12	5.7	1.7	18.0*	-5.6	24.3*
N/C(=N\N=C\c1cccc(O)c1)c1nonc1N	-17.3	0.0	6.0*	-2.4	3.5
COCCCNC(=O)c1cccs1	16.6	-5.1	0.9	-0.6	·
Cc1c(N=C/C=C2/N(C)c3ccccc3C2(C)C)c(=O)n(-c2ccccc2)n1C	4.2	7.7	5.7*!	-3.1	2.1
Cc1snc(S(=O)(=O)/C(C#N)=N/Nc2cccc(C(F)(F)F)c2)c1C#N	·	·	·	-9.5	·
CC(/C=C/c1ccccc1)=N\NC(N)=S	-2.0	0.7	6.0*	-5.4	3.6
CCCCc1nnc(NC(=O)C(C)Sc2nc(O)c(Cc3ccccc3)c(=O)[nH]2)s1 (configuration not stated)	6.5	4.4	1.6	-2.0	·
CCn1c(SCC(=O)N2CCCCC2C)nnc1-c1ccco1 (configuration not stated)	-10.4	4.3	-1.2	3.1	·
COc1ccc(C(O)c2nccn2Cc2ccccc2)cc1OC (configuration not stated)	-3.9	3.0	-0.2	-3.0	·
CCC(CO)Oc1cc(NCc2ccc(Cl)cc2)c2ncn(C(C)C)c2c1 (configuration not stated)	-3.7	7.5	2.2	-1.9	·
O=C(N/N=C/c1sc(N2CCOCC2)nc1-c1ccccc1)c1ccccc1O	-16.6	-8.2	6.5*	-5.9	5.1*
COCCNCc1cc(C)n(-c2cc(S(=O)(=O)N3CCOCC3)ccc2N2CCCC2)c1C	17.9	4.1	0.0	-3.0	·
COc1cc(OC)c(OC)cc1/C=C/c1cc(C(F)(F)F)[nH]c(=O)n1	0.1	16.6	0.5	-3.1	·
Cc1ccc(C)n1-n1c(C)nc2scc(-c3cccs3)c2c1=O	-1.9	0.0	29.1*	-1.9	25.0*
N/C(=N\N=C\c1ccc(O)cc1)c1nonc1N	5.0	4.2	6.4*	-2.2	3.7
CCOC(=O)SC1=N/C(=C\c2ccc(N(C)C)cc2)C(=O)S1	6.2	6.6	1.3	0.6	·
COc1ccc(/C=C(/NC(=O)c2ccc(Br)o2)C(=O)Nc2cccc(C(=O)O)c2)cc1	-6.4	4.8	5.7*	-6.3	4.3
COc1cc(/C=N/n2cnnc2-n2nc(C)cc2C)cc([N+](=O)[O-])c1O	-5.7	17.4	5.2*	-5.4	3.9
SMILES	ASAP1 GAP inh	ARFGAP1 inh	MsrA inh	MsrA act	MsrA conf
CC(=O)N1CC(=O)N(c2ccccc2)C1=O	1.2	2.0	0.5	-1.8	·
O=[N+]([O-])c1cccc(-c2ccc(C(=S)N3CCOCC3)o2)c1	3.5	0.3	5.1*	-7.4	5.6*
O=C(N/N=C/c1ccc[nH]1)c1c[nH]c2ccccc12	-13.1	1.6	5.8*	-12.5	4.0
O=[N+]([O-])c1cc(-c2ccc(/C=N/n3cnnc3)o2)ccc1Cl	-4.0	-1.4	-0.1	-1.8	·
CCCCC(=O)N(C)c1c(C)nc2ccc(C(=O)NCCN(C)C)cn12	0.5	6.8	0.7	0.0	·
CCc1nnc(NC(=O)CCC(=O)Nc2ccc(Cl)cc2)s1	-1.8	0.3	0.1	-5.7	·
Cc1nc2scc(-c3cccs3)c2c(=O)o1	-3.0	16.0	-0.6	-0.2	·
Cc1c(CC(=O)N[C@@H](C)C(=O)O)c(=O)oc2cc3c(cc12)CCC(C)(C)O3	1.5	-0.6	5.3*	-9.7	3.5
